Source: PubChem
Most compounds without a hit are left out; they make up all but 1.8% or so of the library.
NPY1 pot ag – NPY-Y1 receptor potentiators or agonists, primary screen, cell-based; Neuropeptide Y receptor type 1 (Homo sapiens), P25929; NPY-Y1 expressing cells, potentiator/agonist activation; activation, % at 3.6 µM; 0.37% of 220,000 active; AID 1304, 2008; in the data active means activation above about 33%, passing the limit was not always enough;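 further: cells stimulated with NPY at EC10 then isoproterenol at EC100; 0% = low agonist plus stimulus and 100% = saturating agonist plus stimulus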
NPY-Y2 antag – NPY-Y2 receptor antagonists, primary screen, cell-based; NPY-Y2 expressing cells, antagonist mode; AID 793, 2007; Neuropeptide Y receptor type 2 (Homo sapiens), P49146; inhibition, % at 2.7 µM; 0.99% of 140,000 active;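 further: 0% = vehicle with agonist challenge and 100% = reference antagonist with challenge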
Target sequence (P49146 whole entry, looked up): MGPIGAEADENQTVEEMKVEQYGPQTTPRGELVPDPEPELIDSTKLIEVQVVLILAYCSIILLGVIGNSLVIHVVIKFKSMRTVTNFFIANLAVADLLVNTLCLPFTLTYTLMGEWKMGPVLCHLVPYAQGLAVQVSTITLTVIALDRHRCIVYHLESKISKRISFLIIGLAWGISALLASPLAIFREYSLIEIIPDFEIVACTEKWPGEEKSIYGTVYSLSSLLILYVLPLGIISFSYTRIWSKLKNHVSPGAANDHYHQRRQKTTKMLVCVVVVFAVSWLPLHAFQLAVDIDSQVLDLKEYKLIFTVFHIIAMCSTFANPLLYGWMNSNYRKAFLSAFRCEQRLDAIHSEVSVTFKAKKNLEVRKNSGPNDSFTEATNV
NPY-Y1 antag – NPY-Y1 receptor antagonists, primary screen, cell-based; HEK293-CNG Y1 cells, membrane potential fluorescence; NPY at EC95, then isoproterenol; inhibition, % at 3.6 µM; 1% of 200,000 active; AID 1040, 2008;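 active means inhibition above the campaign mean inhibition of all tested compounds plus 3 SD, cut at about 20% in these data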;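 further: 0% = DMSO wells given NPY plus isoproterenol and 100% = isoproterenol alone without NPY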
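material = HEK293 cells with Y1 receptor plus CNG channel | also added = NPY 25 nM then isoproterenol 1 µM plus Ro 20-1724 25 µM | schedule = dye 3 h, compound 60 min room temperature, stimulation 45 min | measured by = membrane potential fluorescence | benchmarks = high control isoproterenol alone, low control NPY with isoproterenol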
NPY-Y2 PAM-ag – NPY-Y2 potentiators or agonists, primary screen, cell-based; activation, % at 3.6 µM; 0.45% of 220,000 active; cells expressing NPY-Y2, potentiator/agonist read-out; Neuropeptide Y receptor type 2 (Homo sapiens), P49146; in the data active means activation above about 27%;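 further: cells stimulated with NPY near EC25 plus isoproterenol at EC100; 0% = vehicle plus submaximal agonist and 100% = vehicle plus saturating agonist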
NPY1 antag conf – NPY-Y1 receptor antagonists, retest of hits, confirmation, HEK293-CNG cells, membrane potential fluorescence, triplicate | 21% of 1,200 active | AID 1254, 2008 | inhibition, % at 3.6 µM | shares compounds with NPY-Y1 antag | cAMP; NPY challenge against isoproterenol-raised cAMP; in the data active means inhibition above about 20%;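 further: 0% = vehicle with agonist plus stimulus and 100% = stimulus alone without agonist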
NPY-Y2 antag ct – NPY-Y2 receptor antagonists, selectivity check, confirmation, counter-screen for NPY-Y1 antagonist project, HEK293-CNG cells, membrane potential fluorescence, triplicate; AID 1255, 2008; 28% of 1,200 active; shares compounds with NPY-Y1 antag; antagonism; cells given NPY, then isoproterenol; inhibition, % at 3.6 µM;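 further: 0% = DMSO with agonist challenge and 100% = reference antagonist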
* marks the source's active call; other numbers are inactive results; . = no result given. Unless noted, no stated cut-off is given here; in the data, active means inhibition above about 17%; inactive means the rest.

SMILES | NPY1 pot ag | NPY-Y2 antag | NPY-Y1 antag | NPY-Y2 PAM-ag | NPY1 antag conf | NPY-Y2 antag ct
COCCCNCCCCOc1ccc(C)cc1[N+](=O)[O-] | -17 | 2 | 4 | -5 | . | .
Cc1ccc(-c2cc(C(=O)Nc3cc(C)on3)c3ccccc3n2)c(C)c1 | -115 | 9 | 35* | -41 | 29* | 51*
CCC(C)NC(=O)CSc1nc2c(sc3ccccc32)c(=O)n1CCCN1CCOCC1 (stereo unspecified) | 22 | 4 | 2 | -4 | . | .
CC(C)N(Cc1nc(-c2ccccc2)no1)C(=O)c1ccc2c(c1)OCO2 | -37 | 7 | 7 | -15 | . | .
Cc1cc(C)cc(NC(=O)CSc2nnc(CN3CCOCC3)n2C)c1 | -13 | 3 | 0 | 4 | . | .
Cc1cc(C)cc(NC(=O)Nc2ccc(-n3ccc(C(F)(F)F)n3)cc2)c1 | 40 | . | . | 13 | . | .
CCc1nccn1S(=O)(=O)c1ccc2ccc(C)cc2c1 | -36 | 15 | 34* | -43 | 16 | 15
N/C(Cc1ccc(Cl)cc1)=N\OC(=O)Cc1ccc([N+](=O)[O-])cc1 | -27 | 2 | 4 | -15 | . | .
O=C(COc1ccc2ccccc2c1)NCCc1ccc2c(c1)OCCO2 | -52 | 16 | 25* | -10 | 17 | 11
O=C(Nc1cccc(Cl)c1)C1C2CCC3C(CCC21)C3(Cl)Cl (stereo unspecified) | -13 | 14 | 33* | 8 | 5 | 2
NC(=O)COc1ccccc1C(=O)O | -6 | . | 2 | -4 | . | .
CCCCC(=O)Nc1ccccc1N1CCOCC1 | -12 | . | 3 | 11 | . | .
COc1ccc(-c2cc(=O)n(CCC#N)[nH]2)cc1 | -13 | -1 | -2 | -5 | . | .
N=c1n(CCN2CCCC2)c2ccccc2n1CC(O)c1ccc(Cl)c(Cl)c1 (stereo unspecified) | -33 | . | 43* | -28 | 16 | 29*
COc1cccc(C(C(=O)NC2CCCC2)N(CC2CCCO2)C(=O)Cc2cccs2)c1 (stereo unspecified) | 12 | . | 26* | -10 | 8 | 8
CCOC(=O)c1cc2ccccc2n1CCN(CC)CC | -25 | 12 | 25* | -28 | 5 | 16
FC(F)(F)c1ccc(-c2n[nH]c(=S)o2)nc1 | 2 | . | . | -8 | . | .
CCSc1nnc(CNc2ccc(C)cc2)n1C | -5 | 2 | 7 | -12 | . | .
CCOC(=O)c1sc(NC(NC(=O)c2ccco2)(C(=O)OC)C(F)(F)F)nc1C (stereo unspecified) | 2 | 5 | 32* | -13 | 8 | 13
O=C(NC1CCCCC1)C(c1ccncc1)N(Cc1ccc2c(c1)OCO2)C(=O)C(F)(F)F (stereo unspecified) | -20 | 9 | 21* | -4 | 9 | 5
CC1CCCCC1NC(=O)CN1C(=O)CSc2cc(S(=O)(=O)N3CCCCCC3)ccc21 (stereo unspecified) | -34 | 16 | 31* | -11 | 6 | 6
Clc1ccc(CN2CCCCCCC2)cc1Cl | -15 | 7 | 22* | -29 | 4 | 5
N/C(=N\OC(=O)Cc1cccs1)c1ccc([N+](=O)[O-])cc1 | 28 | 2 | 24* | -1 | 2 | 6
COc1cccc(CNC23CC4CC(CC(C4)C2)C3)c1OCc1ccccc1 | -90 | . | 165* | -23 | 114* | 84*
Fc1ccc(F)c(CN2CCN(c3ncccn3)CC2)c1 | -14 | 2 | 3 | 9 | . | .
COC(=O)Nc1ccc(S(=O)(=O)Nc2ccccc2F)cc1 | 8 | 4 | 0 | 7 | . | .
COc1ccc(CCNS(=O)(=O)c2ccc(OC)cc2)cc1 | -8 | 8 | 23* | -29 | 10 | 7
O=c1c(Cl)c(N/N=C/c2ccc(Cl)cc2)cnn1-c1ccccc1 | -22 | 2 | -1 | 17 | . | .
O=C(c1cc(-c2cccs2)on1)N1CCN(c2ccccc2)CC1 | -32 | 13 | 25* | -22 | 8 | 9
CC(NC(=O)C12CC3CC(CC(C3)C1)C2)C(=O)NCCN(C)C (stereo unspecified) | 14 | -1 | 2 | 17 | . | .
